From article PMC10825549 (JID Innovations, 2023)
“Also recorded” adds a separate entry of the source.

Experiments:
TYK2 = TYK2 (Homo sapiens, UniProt P29597); test: Inhibition of catalytic domain activity, TYK2; assay type: biochemical
Procedure, shortened: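 Z′-LYTE biochemical kinase assay run by the vendor per manufacturer's protocol. Each kinase plate carried 0%/100% phosphorylation and 0%/100% inhibition controls. Development-reaction and compound-fluorescence interference controls at each compound concentration. n = 1 per kinase.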

Aurora A = Aurora A (Homo sapiens, UniProt O14965); test: IC50 for kinases of potential cross-over; assay type: biochemical
KDR (VEGFR2) = KDR (VEGFR2) (Homo sapiens, UniProt P35968); test: IC50 for kinases of potential cross-over; assay type: biochemical
MKNK1/MNK1 = MKNK1/MNK1 (Homo sapiens, UniProt Q9BUB5); test: IC50 for kinases of potential cross-over; assay type: biochemical
FLT4 (VEGFR3) = FLT4 (VEGFR3) (Homo sapiens, UniProt P35916); test: IC50 for kinases of potential cross-over; assay type: biochemical
[1] = Metabolic stability in liver microsomes; assay type: in vitro ADME; conditions: human
Procedure, shortened: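 Test compound from 1 mM DMSO solution preincubated 5 min with dog, human, monkey, rat or minipig liver microsomes. NADPH (10 mM) then added. Reactions stopped at 0, 5, 15 and 30 min with 0.05% formic acid in acetonitrile containing loperamide internal standard. Supernatants analysed by LC-MS/MS; n = 1 per microsome species.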

CYP2C19 = CYP2C19 (Homo sapiens, UniProt P33261); test: Cytochrome P450 phenotyping; assay type: in vitro ADME; conditions: recombinant human CYP2C19; with NADPH; 60 minutes; n = 1
[2] = 28-day minipig repeat exposure study: toxicokinetics; assay type: in vivo; conditions: for concentration at 0 h / concentration at 0.5 h / concentration at 1 h / concentration at 2 h / concentration at 4 h / concentration at 8 h / concentration at 12 h / concentration at 24 h: both, plasma, topical; for concentration in the skin: terminal sacrifice (day 28)
Procedure, shortened: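 Topical solution applied to minipigs once daily for 28 days at 0, 40, 80 or 160 mg/day, left on skin 20–22 h, then wiped with moist towel. Jugular blood collected days 1 and 28, pre-dose and ~0.5, 1, 2, 4, 8, 12, 22 h after application, after IM acepromazine 0.2–0.4 mg/kg. Pigs nonfasted; K2 EDTA plasma; validated LC-MS/MS.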

Jak1/3 = test: IC50 of ATI-1777 for inhibiting Jak1/3 used as plasma reference level; conditions: reference level for plasma concentrations; assay not described
[3] = Phase 2a study ATI-1777-AD-201: plasma pharmacokinetics; assay type: in vivo, human
Procedure, shortened: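 Participants with moderate/severe AD applied 2% topical solution twice daily for 4 weeks. Plasma test compound measured by sparse sampling, 8 samples per participant. Concentrations expressed relative to the Jak1/3 IC50.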

[4] = test system: participants with atopic dermatitis; test: Phase 2a study ATI-1777-AD-201: safety; assay type: in vivo, human
Procedure, shortened: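 Adults with moderate/severe AD applied 2% solution or vehicle twice daily for 4 weeks. TEAEs: onset on/after first dose and before last dose […], counted once per preferred term and system organ class. Also assessed serious AEs, labs, vital signs, physical exams, 12-lead ECG. Full analysis set; safety reviewed every 4 weeks.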

FLT4 (VEGFR3), sequence (P35916 25-1363): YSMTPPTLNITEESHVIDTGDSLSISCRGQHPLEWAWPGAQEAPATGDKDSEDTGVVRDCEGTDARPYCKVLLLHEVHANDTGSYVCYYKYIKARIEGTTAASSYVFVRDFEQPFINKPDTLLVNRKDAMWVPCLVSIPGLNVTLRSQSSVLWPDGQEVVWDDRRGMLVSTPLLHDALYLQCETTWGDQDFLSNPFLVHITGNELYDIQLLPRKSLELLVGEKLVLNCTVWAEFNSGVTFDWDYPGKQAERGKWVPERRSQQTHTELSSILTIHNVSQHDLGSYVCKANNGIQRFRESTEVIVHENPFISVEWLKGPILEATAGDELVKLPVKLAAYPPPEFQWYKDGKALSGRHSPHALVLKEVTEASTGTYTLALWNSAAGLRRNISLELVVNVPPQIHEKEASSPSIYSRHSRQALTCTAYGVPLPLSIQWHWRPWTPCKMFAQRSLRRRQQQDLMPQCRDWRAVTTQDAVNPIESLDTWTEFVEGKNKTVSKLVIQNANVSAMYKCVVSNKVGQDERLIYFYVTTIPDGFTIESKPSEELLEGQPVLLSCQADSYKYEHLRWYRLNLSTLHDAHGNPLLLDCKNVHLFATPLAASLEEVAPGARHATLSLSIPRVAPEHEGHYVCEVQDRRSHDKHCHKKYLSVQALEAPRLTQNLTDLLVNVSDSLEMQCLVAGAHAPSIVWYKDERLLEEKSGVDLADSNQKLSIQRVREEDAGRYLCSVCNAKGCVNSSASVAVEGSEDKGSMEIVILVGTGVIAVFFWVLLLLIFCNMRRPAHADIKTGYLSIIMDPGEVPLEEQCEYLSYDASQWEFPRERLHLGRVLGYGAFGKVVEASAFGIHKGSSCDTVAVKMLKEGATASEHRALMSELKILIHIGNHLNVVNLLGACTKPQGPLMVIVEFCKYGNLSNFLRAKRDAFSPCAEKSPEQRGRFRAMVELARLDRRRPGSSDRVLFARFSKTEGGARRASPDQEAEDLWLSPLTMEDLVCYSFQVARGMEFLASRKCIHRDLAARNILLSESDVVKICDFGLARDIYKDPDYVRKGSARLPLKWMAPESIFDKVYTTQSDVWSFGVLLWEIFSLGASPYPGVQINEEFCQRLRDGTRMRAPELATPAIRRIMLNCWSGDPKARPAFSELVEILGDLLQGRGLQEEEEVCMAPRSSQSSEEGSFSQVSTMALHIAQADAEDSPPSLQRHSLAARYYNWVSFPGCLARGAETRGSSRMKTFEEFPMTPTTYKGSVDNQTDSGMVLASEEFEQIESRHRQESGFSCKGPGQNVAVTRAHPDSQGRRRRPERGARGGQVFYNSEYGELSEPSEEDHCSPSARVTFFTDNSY
KDR (VEGFR2), sequence (P35968 20-1356): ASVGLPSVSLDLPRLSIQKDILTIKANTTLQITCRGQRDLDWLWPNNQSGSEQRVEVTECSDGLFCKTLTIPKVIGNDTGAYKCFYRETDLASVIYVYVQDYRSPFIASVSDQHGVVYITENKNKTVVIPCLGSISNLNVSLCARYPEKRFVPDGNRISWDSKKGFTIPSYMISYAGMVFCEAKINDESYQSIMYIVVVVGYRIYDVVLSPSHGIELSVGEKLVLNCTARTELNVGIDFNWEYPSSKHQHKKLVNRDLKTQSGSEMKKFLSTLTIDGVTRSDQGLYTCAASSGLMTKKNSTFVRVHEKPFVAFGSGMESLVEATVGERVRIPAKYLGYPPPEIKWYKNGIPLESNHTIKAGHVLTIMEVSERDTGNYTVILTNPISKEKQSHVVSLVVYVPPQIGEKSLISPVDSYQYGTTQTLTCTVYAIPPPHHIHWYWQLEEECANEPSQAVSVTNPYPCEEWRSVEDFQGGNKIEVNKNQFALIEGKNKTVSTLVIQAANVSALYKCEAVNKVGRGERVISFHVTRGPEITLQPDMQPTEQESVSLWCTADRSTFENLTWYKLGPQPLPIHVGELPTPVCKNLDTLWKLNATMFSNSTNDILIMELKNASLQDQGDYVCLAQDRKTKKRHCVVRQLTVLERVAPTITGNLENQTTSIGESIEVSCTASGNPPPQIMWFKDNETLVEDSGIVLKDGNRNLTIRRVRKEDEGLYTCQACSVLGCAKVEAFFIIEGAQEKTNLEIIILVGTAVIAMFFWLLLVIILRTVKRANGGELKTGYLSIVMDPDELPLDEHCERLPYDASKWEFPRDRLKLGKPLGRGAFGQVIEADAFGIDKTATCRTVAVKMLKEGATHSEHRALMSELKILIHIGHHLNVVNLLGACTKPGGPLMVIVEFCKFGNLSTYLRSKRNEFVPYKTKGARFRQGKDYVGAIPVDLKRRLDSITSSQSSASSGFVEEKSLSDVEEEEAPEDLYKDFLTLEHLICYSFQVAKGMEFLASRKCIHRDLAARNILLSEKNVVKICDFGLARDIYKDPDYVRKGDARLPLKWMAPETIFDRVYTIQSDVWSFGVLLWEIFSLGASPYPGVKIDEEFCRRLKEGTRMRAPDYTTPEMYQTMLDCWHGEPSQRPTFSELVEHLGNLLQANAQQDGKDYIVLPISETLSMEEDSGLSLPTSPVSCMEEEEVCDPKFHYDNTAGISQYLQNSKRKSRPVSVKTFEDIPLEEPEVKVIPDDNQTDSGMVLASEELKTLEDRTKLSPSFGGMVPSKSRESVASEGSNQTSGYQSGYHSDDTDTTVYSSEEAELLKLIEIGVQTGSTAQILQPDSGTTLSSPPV
Aurora A, sequence (O14965 whole entry): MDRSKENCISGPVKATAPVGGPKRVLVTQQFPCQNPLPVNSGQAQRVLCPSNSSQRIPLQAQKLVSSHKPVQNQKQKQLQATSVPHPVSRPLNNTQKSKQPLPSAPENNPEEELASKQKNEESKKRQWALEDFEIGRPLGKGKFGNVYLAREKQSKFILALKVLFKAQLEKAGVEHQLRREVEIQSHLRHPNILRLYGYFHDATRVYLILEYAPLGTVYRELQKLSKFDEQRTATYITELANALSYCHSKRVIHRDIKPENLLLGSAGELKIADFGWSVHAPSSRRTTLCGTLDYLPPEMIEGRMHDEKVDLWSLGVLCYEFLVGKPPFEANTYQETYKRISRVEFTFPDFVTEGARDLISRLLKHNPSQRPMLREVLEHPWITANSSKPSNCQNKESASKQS
MKNK1/MNK1, sequence (Q9BUB5 whole entry): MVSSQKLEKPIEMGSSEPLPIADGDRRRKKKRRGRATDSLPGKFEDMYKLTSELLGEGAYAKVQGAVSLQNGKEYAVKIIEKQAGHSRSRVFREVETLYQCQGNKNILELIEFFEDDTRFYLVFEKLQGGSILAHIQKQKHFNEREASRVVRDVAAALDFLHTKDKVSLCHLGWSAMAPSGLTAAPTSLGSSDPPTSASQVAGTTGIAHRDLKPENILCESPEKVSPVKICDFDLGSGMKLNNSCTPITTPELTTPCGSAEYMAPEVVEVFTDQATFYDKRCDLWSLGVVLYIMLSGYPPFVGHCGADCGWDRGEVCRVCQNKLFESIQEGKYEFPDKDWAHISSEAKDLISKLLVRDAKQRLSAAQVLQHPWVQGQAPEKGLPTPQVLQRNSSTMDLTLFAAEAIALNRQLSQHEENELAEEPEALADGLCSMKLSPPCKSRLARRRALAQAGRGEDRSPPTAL
TYK2, sequence (P29597 897-1176 limits assumed): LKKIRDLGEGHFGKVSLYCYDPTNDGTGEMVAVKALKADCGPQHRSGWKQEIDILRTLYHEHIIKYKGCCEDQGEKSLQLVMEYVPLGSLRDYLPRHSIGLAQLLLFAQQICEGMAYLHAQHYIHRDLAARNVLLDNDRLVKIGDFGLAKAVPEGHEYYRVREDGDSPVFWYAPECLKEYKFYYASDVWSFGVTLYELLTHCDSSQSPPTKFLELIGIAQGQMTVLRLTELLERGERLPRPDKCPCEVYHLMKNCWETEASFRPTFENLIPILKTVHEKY
CYP2C19, sequence (P33261 whole entry): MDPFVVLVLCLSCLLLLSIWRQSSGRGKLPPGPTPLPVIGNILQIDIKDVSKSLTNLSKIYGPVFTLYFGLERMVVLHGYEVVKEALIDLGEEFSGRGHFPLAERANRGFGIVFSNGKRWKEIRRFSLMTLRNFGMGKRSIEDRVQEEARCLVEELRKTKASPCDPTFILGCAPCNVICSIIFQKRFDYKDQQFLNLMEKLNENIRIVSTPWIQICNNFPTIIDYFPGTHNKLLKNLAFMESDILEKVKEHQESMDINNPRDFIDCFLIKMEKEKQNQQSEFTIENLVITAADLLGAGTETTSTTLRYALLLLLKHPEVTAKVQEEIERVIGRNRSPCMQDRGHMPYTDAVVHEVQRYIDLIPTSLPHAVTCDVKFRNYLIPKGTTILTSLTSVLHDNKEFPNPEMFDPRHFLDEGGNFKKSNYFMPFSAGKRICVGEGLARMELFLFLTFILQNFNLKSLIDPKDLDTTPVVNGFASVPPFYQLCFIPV

For CCOC(=O)c1cnc2[nH]ccc2c1N[C@@H]1CCCN(C(=O)CC#N)C1 [ATI-1777, ethyl (R)-4-((1-(2-cyanoacetyl)piperidin-3-yl)amino)-1H-pyrrolo[2,3-b]pyridine-5-carboxylate], the IC50 (TYK2) was 19 nM, the IC50 (Aurora A) was 641 nM and the “Fold Selectivity” value (Aurora A; Aurora A vs Jak1 (= 1)) was 427 fold. For the same compound, the IC50 (KDR (VEGFR2)) was 127 nM, the “Fold Selectivity” value (KDR (VEGFR2); KDR (VEGFR2) vs Jak1 (= 1)) was 85 fold and the IC50 (MKNK1/MNK1) was 584 nM. The “Fold Selectivity” value (MKNK1/MNK1; MKNK1/MNK1 vs Jak1 (= 1)) was 389 fold, the IC50 (FLT4 (VEGFR3)) was 113 nM and the “Fold Selectivity” value (FLT4 (VEGFR3); FLT4 (VEGFR3) vs Jak1 (= 1)) was 75 fold. The CLint scaled [1] was 200 mL/min/kg, the microsomal CLint [1] was 74 µL/min/mg and the half-life ([1]; T1/2, Study 1, n = 1) was 8.71 min. For the same compound, the half-life ([1]; T1/2, Study 2, n = 1) was 19 min, the “Percentage Remaining” value (CYP2C19) was 75.5% and the quantifiable plasma concentrations ([2]; 160 mg group, day 28, all pigs) was less than 6.26 ng/mL. For the same compound, the “plasma concentrations when quantifiable” value ([2]; 40 and 80 mg/day, days 1 and 28, nonquantifiable in most pigs) was no more than 4.94 ng/mL, the concentration at 0 h ([2]; 40 mg/day) was 0.34 ng/mL and the concentration at 0.5 h ([2]; 40 mg/day) was 0.143 ng/mL. The concentration at 1 h ([2]; 40 mg/day) was 0.0685 ng/mL, the concentration at 2 h ([2]; 40 mg/day) was 0.108 ng/mL and the concentration at 4 h ([2]; 40 mg/day) was 0.121 ng/mL. For the same compound, the concentration at 8 h ([2]; 40 mg/day) was 0 ng/mL, the concentration at 12 h ([2]; 40 mg/day) was 0 ng/mL and the concentration at 24 h ([2]; 40 mg/day) was 0 ng/mL. For the same compound, the concentration at 0 h ([2]; 80 mg/day) was 0.118 ng/mL, the concentration at 0.5 h ([2]; 80 mg/day) was 0.647 ng/mL and the concentration at 1 h ([2]; 80 mg/day) was 0.0995 ng/mL. For the same compound, the concentration at 2 h ([2]; 80 mg/day) was 0.197 ng/mL, the concentration at 4 h ([2]; 80 mg/day) was 0.193 ng/mL and the concentration at 8 h ([2]; 80 mg/day) was 0.173 ng/mL. It also gave a concentration at 12 h ([2]; 80 mg/day) of 0.823 ng/mL, a concentration at 24 h ([2]; 80 mg/day) of 0 ng/mL and a concentration at 0 h ([2]; 160 mg/day) of 1.82 ng/mL. It also gave a concentration at 0.5 h ([2]; 160 mg/day) of 0.479 ng/mL, a concentration at 1 h ([2]; 160 mg/day) of 1.14 ng/mL and a concentration at 2 h ([2]; 160 mg/day) of 1.12 ng/mL. The concentration at 4 h ([2]; 160 mg/day) was 0.755 ng/mL, the concentration at 8 h ([2]; 160 mg/day) was 0.684 ng/mL and the concentration at 12 h ([2]; 160 mg/day) was 1.02 ng/mL. For the same compound, the concentration at 24 h ([2]; 160 mg/day) was 0.0569 ng/mL, the “concentration in the skin” value ([2]; females) was no less than 1960 ng/g and the “concentration in the skin” value ([2]; males) was no less than 4280 ng/g. For the same compound, the “IC50 of ATI-1777 for inhibiting Jak1/3” value (Jak1/3) was 0.045 µg/mL, the “all plasma concentrations relative to IC50 for Jak1/3” value ([3]; IC50 45 ng/ml) was “less than half of the IC50” and the “plasma concentrations relative to inhibitory concentrations for Jak1/2” value ([3]; all plasma concentrations) was “below IC10”. The “mean plasma concentration as percentage of the IC50 for Jak1/3” value ([3]; each timepoint, IC50 45 ng/ml) was less than 5%, the “participants with samples with concentrations >10% of the IC50 for Jak1/3” value ([3]; in vivo) was “Three” and the “deaths, serious adverse events, TEAEs of special interest” value ([4]; 2% topical solution twice daily, 4 weeks) was “No deaths or serious adverse events were reported; also recorded: No deaths or treatment-emergent AEs (TEAEs) of special interest; also recorded: No deaths or serious AEs were reported”. For the same compound, the “AEs reported, proportion of participants” value ([4]; 2% topical solution twice daily, 4 weeks, n = 23) was 39.1%, the “Acrochordon, Number of Events” value ([4]; TEAE, PT, n = 23) was 1 and the “Acrochordon, Number of Subjects” value ([4]; TEAE, PT, n = 23) was 1 (4.3) n (%). For the same compound, the “Amylase increased, Number of Events” value ([4]; TEAE, PT, n = 23) was 1, the “Amylase increased, Number of Subjects” value ([4]; TEAE, PT, n = 23) was 1 (4.3) n (%) and the “Application site irritation, Number of Events” value ([4]; TEAE, PT, n = 23) was 0. For the same compound, the “Application site irritation, Number of Subjects” value ([4]; TEAE, PT, n = 23) was 0 n (%), the “Application site pruritus, Number of Events” value ([4]; TEAE, PT, n = 23) was 1 and the “Application site pruritus, Number of Subjects” value ([4]; TEAE, PT, n = 23) was 1 (4.3) n (%). The “Atrial fibrillation, Number of Events” value ([4]; TEAE, PT, n = 23) was 1.
